The values that follow come from ChEMBL document CHEMBL1122398, “Some biological properties of the impure dichloride salt of tetrakis[p-(dimethylamino)phenyl]ethylene and a pinacolone” (1983).

Values joined by “and” are separate entries in the source; they are usually repeats but may differ in a detail not shown here. Equal entries are not always repeated.

Assay [1] concerns Mus musculus. As to the kind of experiment: Tested for average survival days in control mice at a dose of 10 mg/Kg. The class given is functional. The gist of the method:
(§1)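 Groups of five female C3H mice received 7.5×10^6 Gardner lymphosarcoma (6C3 HED) cells per mouse intraperitoneally. Starting 1 day later, mice were dosed subcutaneously on the lower back once daily for 5 days, with test material in saline or 10% (CH₃)₂SO. Control mice received vehicle only. Read-outs were average survival in days and the number of mice surviving 50 days.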

In assay [2] the test system is Mus musculus. The assay is described as follows: Number of mice with 50-day survival period in control group at a dose of 5 mg/Kg tested out of 5 mice treated. The assay is classed as functional. In outline:
as §1

Assay [3] deals with Mus musculus. The assay is described as follows: Number of mice with 50-day survival period after treating with 10 mg/Kg of compound out of 5 tested. The class given is functional. The gist of the method: as §1
The test system of assay [4] is Mus musculus. As to the kind of experiment: Tested for anti-lymphosarcoma activity in mice at the dose of 5 mg/kg by determining average survivals.
Assay [5] deals with Mus musculus. As to the kind of experiment: Number of mice with 50-day survival period in control group at a dose of 10 mg/Kg tested out of 5 mice treated. The assay is classed as functional. In outline: as §1
Assay [6] deals with Mus musculus. The assay is described as follows: Number of mice with 50-day survival period after treating with 5 mg/Kg of compound out of 5 tested. The assay is classed as functional. The gist of the method: as §1
The subject of assay [7] is Mus musculus. The assay is described as follows: Tested for average survival days in control mice at a dose of 5 mg/Kg. The assay is classed as functional. The gist of the method: as §1
Assay [8] concerns Mus musculus. The assay is described as follows: Tested for anti-lymphosarcoma in mice at the dose of 10 mg/kg. The class given is functional. The gist of the method:
as §1

The species entered for assay [9] is Mus musculus. As to the kind of experiment: Tested for average survival days in mice (control). The class given is functional. The gist of the method: as §1
For assay [10], the species on record is Mus musculus. The assay is described as follows: Tested for anti-lymphosarcoma activity in mice (control) with 50-day survival period out of 5 tested. The class given is functional. In outline:
as §1

Assay [11] deals with Mus musculus. The assay is described as follows: Tested for anti-lymphosarcoma activity in mice at the dose of 10 mg/kg by determining average survivals. The assay is classed as functional. The gist of the method:
as §1

Consider `CN(C)c1ccc(C(=C(c2ccc(N(C)C)cc2)c2ccc(N(C)C)cc2)c2ccc(N(C)C)cc2)cc1`, for which the Average survival stood at 14.8 days with Mus musculus [1], 21.5 days in the assay on Mus musculus [4], 14.8 days in the assay on Mus musculus [7] and 37.6 days in the assay with Mus musculus [8]. In addition, the No. of survivals in the assay on Mus musculus [2] was determined as 0; in the assay with Mus musculus [3], 4; with Mus musculus [5], 0; in the assay on Mus musculus [6], 1.

For the molecule `CN(C)c1ccc(C(=C2C=CC(=[N+](C)C)C=C2)C(c2ccc(N(C)C)cc2)c2ccc(N(C)C)cc2)cc1`, the No. of survivals in the assay on Mus musculus [3] and in the assay filed under Mus musculus [10] was 0 each time. The Average survival in the assay with Mus musculus [4] is 13.2 days; in the assay filed under Mus musculus [9], 12.2 days.

On to `CN(C)c1ccc(C(=C2C=CC(=[N+](C)C)C=C2)C(=C2C=CC(=[N+](C)C)C=C2)c2ccc(N(C)C)cc2)cc1`, for which, in the assay with Mus musculus [3], the No. of survivals stood at 4. Besides, the Average survival in the assay on Mus musculus [11] was 37.6 days and 42.8 days; in the assay listed under Mus musculus [9], 14.8 days and 23 days.
